Source: ChEMBL document CHEMBL3272200, “Synthsis and antitumor properties of bis(quinaldine) derivatives” (J Med Chem, 1977)

Tests used:
Calf thymus DNA [1] = assay: Binding affinity to calf thymus DNA assessed as inhibition of DNA-dependent Escherichia coli RNA polymerase activity by measuring [14C]ATP incorporation by liquid scintillation spectrometer analysis; assay type: nucleic-acid assay, Bos taurus; details: for IC50: read-out: I50; for inhibition: Bos taurus
Procedure, shortened: (§1)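 0.125 mL mix: Tris-HCl pH 8.0 5 μmol, MgCl2 1.25 μmol, β-mercaptoethanol 1.25 μmol, CTP/UTP/GTP 0.019 μmol each, [8-14C]ATP 0.019 μmol, calf thymus DNA 3.65 μg. Compound in 5 μL MeOH (MeOH-only controls) added before the E. coli enzyme. Incubated 10 min at 37. Acid-insoluble label collected by filter-disk method and scintillation counted. Triplicates.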

[2] = Retardation factor of the compound using n-BuOH-AcOH-H2O at ratio of 3:1:2 as solvent system by silica gel based chromatography; assay type: physicochemical
P388 [3] = assay: Antitumor activity against mouse P388 cells assessed as mean animal survival time at 12.5 mg/kg administered qd for 1 to 9 days relative to control; assay type: functional
Procedure, shortened: (§2)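 P-388 leukemia survival test. The value is T/C: mean or median survival time of treated animals divided by that of control animals, expressed as a percentage. A compound counts as active if it gives reproducible T/C values of 125% or more.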

P388 [4] = assay: Antitumor activity against mouse P388 cells assessed as mean animal survival time at 6.25 mg/kg administered qd for 1 to 9 days relative to control; assay type: functional; procedure, shortened: as §2
P388 [5] = assay: Antitumor activity against mouse P388 cells assessed as mean animal survival time at 25 mg/kg administered qd for 1 to 9 days relative to control; assay type: functional; procedure, shortened: as §2
P388 [6] = assay: Antitumor activity against mouse P388 cells assessed as mean animal survival time at 100 mg/kg administered qd for 1 to 9 days relative to control; assay type: functional; procedure, shortened: as §2
Calf thymus DNA [7] = assay: Binding affinity to calf thymus DNA assessed as change in melting temperature at 10 uM by spectrophotometer analysis; assay type: nucleic-acid assay; details: Bos taurus
Procedure, shortened: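 Drug at 1×10^-5 M with 15 μg/mL calf thymus DNA in 5 mM phosphate buffer, pH 7.4. Absorbance followed at 260 nm while temperature rose at 1.0 °C/min to give the melting temperature.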

P388 [8] = assay: Antitumor activity against mouse P388 cells assessed as mean animal survival time at 400 mg/kg administered qd for 1 to 9 days relative to control; assay type: functional; procedure, shortened: as §2
Calf thymus DNA [9] = assay: Binding affinity to calf thymus DNA assessed as inhibition of DNA-dependent Escherichia coli RNA polymerase activity by measuring [14C]ATP incorporation at 5 uM by liquid scintillation spectrometer analysis; assay type: nucleic-acid assay; details: Bos taurus; procedure, shortened: as §1
Calf thymus DNA [10] = assay: Binding affinity to calf thymus DNA assessed as inhibition of DNA-dependent Escherichia coli RNA polymerase activity by measuring [14C]ATP incorporation at 0.1 mM by liquid scintillation spectrometer analysis; assay type: nucleic-acid assay; details: Bos taurus; procedure, shortened: as §1
Calf thymus DNA [11] = assay: Binding affinity to calf thymus DNA assessed as inhibition of DNA-dependent Escherichia coli RNA polymerase activity by measuring [14C]ATP incorporation at 2.5 uM by liquid scintillation spectrometer analysis; assay type: nucleic-acid assay; details: Bos taurus; procedure, shortened: as §1
Calf thymus DNA [12] = assay: Binding affinity to calf thymus DNA assessed as inhibition of DNA-dependent Escherichia coli RNA polymerase activity by measuring [14C]ATP incorporation at 50 uM by liquid scintillation spectrometer analysis; assay type: nucleic-acid assay; details: Bos taurus; procedure, shortened: as §1
Calf thymus DNA [13] = assay: Binding affinity to calf thymus DNA assessed as inhibition of DNA-dependent Escherichia coli RNA polymerase activity by measuring [14C]ATP incorporation at 7.5 uM by liquid scintillation spectrometer analysis; assay type: nucleic-acid assay; details: Bos taurus; procedure, shortened: as §1
Calf thymus DNA [14] = assay: Binding affinity to calf thymus DNA assessed as inhibition of DNA-dependent Escherichia coli RNA polymerase activity by measuring [14C]ATP incorporation at 10 uM by liquid scintillation spectrometer analysis; assay type: nucleic-acid assay; details: Bos taurus; procedure, shortened: as §1

Cc1cc(NCCCCCCNc2cc(C)nc3cc(N)ccc23)c2ccc(N)cc2n1.Cl
IC50 (Calf thymus DNA [1]): 6 µM
Rf [2]: 0.6

Cc1cc(NCCCNCCCNc2cc(C)nc3cc(N)ccc23)c2ccc(N)cc2n1.Cl
IC50 (Calf thymus DNA [1]): 6 µM
Rf [2]: 0.57

Cc1cc(NCCCCNCCCNc2cc(C)nc3cc([N+](=O)[O-])ccc23)c2ccc([N+](=O)[O-])cc2n1.Cl
T/C (P388 [3]): 150%
Rf [2]: 0.73

Cc1cc(NCCCCCCCNc2cc(C)nc3cc(N)ccc23)c2ccc(N)cc2n1.Cl
IC50 (Calf thymus DNA [1]): 6 µM
Rf [2]: 0.63

Cc1cc(NCCCCCCCCNc2cc(C)nc3cc([N+](=O)[O-])ccc23)c2ccc([N+](=O)[O-])cc2n1.Cl
T/C (P388 [3]): 110%
Rf [2]: 0.8

CC(=O)O.Cc1cc(NCCCCCCCNc2cc(C)nc3cc(N)ccc23)c2ccc(N)cc2n1
T/C (P388 [4]): 196%

Cc1cc(NCCCCCCCNc2cc(C)nc3cc([N+](=O)[O-])ccc23)c2ccc([N+](=O)[O-])cc2n1.Cl
T/C (P388 [3]): 149%
Rf [2]: 0.79

CC(=O)O.Cc1cc(NCCCCNCCCNc2cc(C)nc3cc(N)ccc23)c2ccc(N)cc2n1
T/C (P388 [5]): 165%

Cc1cc(NCCCCCCNc2cc(C)nc3cc([N+](=O)[O-])ccc23)c2ccc([N+](=O)[O-])cc2n1.Cl
T/C (P388 [6]): 99%
Rf [2]: 0.77

Cc1cc(NCCCCCCNc2cc(C)nc3ccc(N)cc23)c2cc(N)ccc2n1.Cl
ΔTm (Calf thymus DNA [7]): 18 °C
T/C (P388 [8]): 254%

Cc1cc(NCCCCCCNc2cc(C)nc3cc(N)ccc23)c2ccc(N)cc2n1
inhibition (Calf thymus DNA [1]): Dose-dependent effect
inhibition (Calf thymus DNA [9]): 29%
inhibition (Calf thymus DNA [10]): 97%
inhibition (Calf thymus DNA [11]): 0%
ΔTm (Calf thymus DNA [7]): 19 °C
inhibition (Calf thymus DNA [12]): 93%
inhibition (Calf thymus DNA [13]): 50%
inhibition (Calf thymus DNA [14]): 91%

Cc1cc(NCCCNCCCNc2cc(C)nc3cc([N+](=O)[O-])ccc23)c2ccc([N+](=O)[O-])cc2n1.Cl
T/C (P388 [5]): 150%
Rf [2]: 0.69

Cc1cc(NCCCCNCCCNc2cc(C)nc3cc(N)ccc23)c2ccc(N)cc2n1
inhibition (Calf thymus DNA [1]): Dose-dependent effect
inhibition (Calf thymus DNA [9]): 17%
inhibition (Calf thymus DNA [10]): 92%
inhibition (Calf thymus DNA [11]): 0%
ΔTm (Calf thymus DNA [7]): 19.5 °C
inhibition (Calf thymus DNA [12]): 94%
inhibition (Calf thymus DNA [13]): 38%
inhibition (Calf thymus DNA [14]): 95%

Cc1cc(NCCCCNCCCNc2cc(C)nc3cc(N)ccc23)c2ccc(N)cc2n1.Cl
IC50 (Calf thymus DNA [1]): 6 µM
Rf [2]: 0.5

CC(=O)O.Cc1cc(NCCCCCCNc2cc(C)nc3cc(N)ccc23)c2ccc(N)cc2n1
T/C (P388 [5]): 158%

Cc1cc(NCCCCCCCNc2cc(C)nc3cc(N)ccc23)c2ccc(N)cc2n1
inhibition (Calf thymus DNA [1]): Dose-dependent effect
inhibition (Calf thymus DNA [9]): 0%
inhibition (Calf thymus DNA [10]): 98%
inhibition (Calf thymus DNA [11]): 0%
ΔTm (Calf thymus DNA [7]): 17 °C
inhibition (Calf thymus DNA [12]): 98%
inhibition (Calf thymus DNA [13]): 24%
inhibition (Calf thymus DNA [14]): 63%

CC(=O)O.Cc1cc(NCCCNCCCNc2cc(C)nc3cc(N)ccc23)c2ccc(N)cc2n1
T/C (P388 [3]): 150%

Cc1cc(NCCCNCCCNc2cc(C)nc3cc(N)ccc23)c2ccc(N)cc2n1
inhibition (Calf thymus DNA [1]): Dose-dependent effect
inhibition (Calf thymus DNA [9]): 9%
inhibition (Calf thymus DNA [10]): 94%
inhibition (Calf thymus DNA [11]): 0%
ΔTm (Calf thymus DNA [7]): 22.5 °C
inhibition (Calf thymus DNA [12]): 98%
inhibition (Calf thymus DNA [13]): 31%
inhibition (Calf thymus DNA [14]): 96%

Cc1cc(NCCCCCCCCNc2cc(C)nc3cc(N)ccc23)c2ccc(N)cc2n1.Cl
IC50 (Calf thymus DNA [1]): 6 µM
Rf [2]: 0.7

Cc1cc(NCCCCCCCCNc2cc(C)nc3cc(N)ccc23)c2ccc(N)cc2n1
inhibition (Calf thymus DNA [1]): Dose-dependent effect
inhibition (Calf thymus DNA [9]): 38%
inhibition (Calf thymus DNA [10]): 97%
inhibition (Calf thymus DNA [11]): 0%
ΔTm (Calf thymus DNA [7]): 18.5 °C
inhibition (Calf thymus DNA [12]): 95%
inhibition (Calf thymus DNA [13]): 91%
inhibition (Calf thymus DNA [14]): 95%

CC(=O)O.Cc1cc(NCCCCCCCCNc2cc(C)nc3cc(N)ccc23)c2ccc(N)cc2n1
T/C (P388 [4]): 134%
